Measured values as given in ChEMBL document CHEMBL1124622, “Synthesis and antiviral activity of 3'-C-cyano-3'-deoxynucleosides” (J Med Chem, 1989).
≈ marks a conversion by molar mass, not a printed value.

Assays:
[1] = (§1) Minimum cytotoxic concentration in Vero cell cultures; format: cell-based; details: chlorocebus sabaeus, Vero cells
[2] = tested on: Vesicular stomatitis virus; experiment: (§2) Minimum inhibitory concentration against Vesicular stomatitis virus in HeLa cell cultures; format: functional
In short: (§3)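 Confluent HeLa, Vero or primary rabbit kidney cell cultures in microtiter trays are inoculated with 100 CCID50 of virus. After 1 h adsorption, residual virus is removed and cells are incubated with varying compound concentrations. Cytopathogenicity is recorded once it is complete in untreated virus-infected controls. MIC is the concentration inhibiting virus-induced cytopathogenicity.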

[3] = (§4) Minimum cytotoxic concentration in primary rabbit kidney cell cultures; format: cell-based, Oryctolagus cuniculus; details: primary rabbit kidney cells
Homo sapiens = organism: Homo sapiens; experiment: Cytotoxic dose against uninfected human MT-4 cell; format: functional; details: MT4, read-out: CD50 (the source's name)
In short: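 Cytotoxicity counterpart of the HIV assay: uninfected human MT-4 lymphocytes exposed to the compounds. CD50 is the dose that reduces viability of these uninfected cells by 50%.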

Enterovirus C = experiment: (§5) Minimum inhibitory concentration against polio virus 1 in HeLa cell cultures; format: functional; in short: as §3
Semliki Forest virus = experiment: Minimum inhibitory concentration against forest virus in Vero cell cultures; format: functional; in short: as §3
[4] = tested on: Vesicular stomatitis virus; experiment: Minimum inhibitory concentration against Vesicular stomatitis virus in primary rabbit kidney cell cultures; format: functional; in short: as §3
Reovirus sp. = experiment: (§6) Minimum inhibitory concentration against reovirus in Vero cell cultures; format: functional; in short: as §3
Coxsackievirus = experiment: (§7) Minimum inhibitory concentration against Coxsackie virus B4 in Vero cell cultures; format: functional; in short: as §3
Human respirovirus 3 = experiment: (§8) Minimum inhibitory concentration against parainfluenza 3 virus in Vero cell cultures; format: functional; in short: as §3
Sindbis virus = experiment: Minimum inhibitory concentration against Sindbis virus in Vero cell cultures; format: functional; in short: as §3
[5] = tested on: Moloney murine sarcoma virus; experiment: In vitro effective dose against Moloney murine sarcoma virus induced transformation of C3H embryo fibroblast cells.; format: functional; details: read-out: ED50 (the source's name)
In short: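 C3H mouse embryo cells are seeded at 20 000 cells/mL per well and grown 24 h. They are infected with 80 foci-forming units of Moloney MSV for 90 min, then given fresh medium with varying compound concentrations. Transformation is examined microscopically after 6-7 days. ED50 is the dose giving a 50% reduction in transformation.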

[6] = (§9) Minimum cytotoxic concentration in HeLa cell cultures; format: cell-based; details: human, HeLa cells
[7] = In vitro minimum cytotoxic concentration in C3H embryo fibroblast cells.; format: functional; details: Mus musculus
In short: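 Minimal cytotoxic concentration in C3H mouse embryo cells, run in the same 48-well setup as the MSV transformation assay: the concentration producing microscopically visible alteration of cell morphology.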

Coxsackievirus B4 [8] = experiment: (§10) Minimum inhibitory concentration against Coxsackie virus B4 in HeLa cell cultures; format: functional; details: Enterovirus B; in short: as §3
[9] = tested on: Human immunodeficiency virus 1; experiment: Effective dose against HIV-1 induced cytopathogenicity in human MT-4 cell.; format: functional; details: Human immunodeficiency virus 1, MT4; read-out: ED50 (the source's name)
In short: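 HIV (HTLV-III_B) is taken from the culture supernatant of a persistently infected HUT-78 line. Human MT-4 lymphocytes are infected and the assay scores inhibition of virus-induced cytopathogenicity. ED50 is the dose giving 50% protection of MT-4 cells against the viral cytopathic effect.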

HeLa [10] = experiment: as §2; format: functional; details: Homo sapiens; in short: as §3
HeLa [11] = experiment: as §5; format: functional; details: Homo sapiens; in short: as §3
[12] = tested on: Mammalian orthoreovirus 1; experiment: as §6; format: functional; in short: as §3
Coxsackievirus B4 [13] = experiment: as §7; format: functional; details: Enterovirus B; in short: as §3
Vaccinia virus = experiment: Minimum inhibitory concentration against Vaccinia virus in primary rabbit kidney cell cultures; format: functional; details: Orthopoxvirus vaccinia; in short: as §3
HeLa [14] = experiment: as §10; format: functional; details: Homo sapiens; in short: as §3
[15] = inimum cytotoxic concentration in Vero cell cultures; format: cell-based; details: chlorocebus sabaeus, Vero cells
Vero [16] = experiment: as §8; format: functional, Human respirovirus 3; details: Chlorocebus sabaeus; in short: as §3
HeLa [17] = experiment: as §9; format: functional; details: Homo sapiens
Vero [18] = experiment: as §1; format: functional; details: Chlorocebus sabaeus
Oryctolagus cuniculus = organism: Oryctolagus cuniculus; experiment: as §4; format: functional

SMILES | MCC [3] [µg/mL] | CC50 (Homo sapiens) [µM] | MIC (Semliki Forest virus) [µg/mL] | MIC [4] [µg/mL] | MIC (Human respirovirus 3) [µg/mL] | MIC (Sindbis virus) [µg/mL] | EC50 [5] [µg/mL] | MCC [6] [µg/mL] | MCC [7] [µg/mL] | EC50 [9] [µM] | MIC (HeLa [10]) [µg/mL] | MIC (HeLa [11]) [µg/mL] | MIC [12] [µg/mL] | MIC (Coxsackievirus B4 [13]) [µg/mL] | MIC (Vaccinia virus) [µg/mL] | MIC (HeLa [14]) [µg/mL] | other results
N#C[C@H]1[C@@H](O)[C@H](n2cnc3c(N)ncnc32)O[C@@H]1CO | > 400 | 3.8 | 20 (≈ 72.4 µM) | > 400 | > 100 | 10 (≈ 36.2 µM) | 8.5 (≈ 30.8 µM) | > 200 | > 40 | > 1.6 |  |  |  |  |  |  | MCC [1]: 100 µg/mL; MIC [2]: > 100 µg/mL; MIC (Enterovirus C): > 100 µg/mL; MIC (Reovirus sp.): > 40 µg/mL; MIC (Coxsackievirus): > 100 µg/mL; MIC (Coxsackievirus B4 [8]): 200 µg/mL (≈ 724 µM)
CC(C)(C)[Si](C)(C)OC[C@H]1O[C@@H](n2cnc3c(N)ncnc32)[C@H](O[Si](C)(C)C(C)(C)C)[C@H]1C#N | > 100 | 25 | > 40 | > 40 | > 10 | 20 (≈ 39.6 µM) | 16 (≈ 31.7 µM) | > 100 | 80 | > 16 | > 40 | > 40 | > 10 | 20 (≈ 39.6 µM) | > 40 | > 40 | MCC [15]: > 40 µg/mL
Nc1ncnc2c1ncn2C[C@H](O)CO [(S)-DHPA] |  |  | > 400 | 20 (≈ 95.6 µM) |  | > 400 |  |  |  |  | > 400 | > 400 | 7 (≈ 33.5 µM) | 100 (≈ 478 µM) | 20 (≈ 95.6 µM) | 2 (≈ 9.56 µM) | MIC (Vero [16]): 150 µg/mL (≈ 717 µM); MCC (HeLa [17]): > 400 µg/mL; MCC (Vero [18]): 400 µg/mL; MCC (Oryctolagus cuniculus): ≥ 400 µg/mL
